In ChEMBL document CHEMBL4373711, “Development of 3,5-Dinitrophenyl-Containing 1,2,4-Triazoles and Their Trifluoromethyl Analogues as Highly Efficient Antitubercular Agents Inhibiting Decaprenylphosphoryl-β-d-ribofuranose 2'-Oxidase” (J Med Chem, 2019):
Converted amounts (≈) assume the structure as drawn. The source made the active and inactive calls. The rule behind the calls is not given here.

What was measured:
[1] = test system: Mycobacterium kansasii; assay: Antimycobacterial activity against Mycobacterium kansasii 6509/96 after 14 days; assay type: functional; details: 6509/96, 336 h
Procedure, shortened: (§1)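 Microdilution in Šula's semisynthetic medium; compounds in DMSO at 32–0.03 µM. Inoculum from 1.0 McFarland suspension diluted 10-4. […] Isoniazid and rifampicin as reference drugs.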

[2] = test system: Lichtheimia corymbifera; assay: Antifungal activity against Lichtheimia corymbifera CCM 8077 at highest concentration measured after 24 to 48 hrs by alamar blue dye based broth microdilution assay; assay type: functional, organism-based
[3] = test system: Aspergillus flavus; assay: Antifungal activity against Aspergillus flavus CCM 8363 at highest concentration measured after 24 to 48 hrs by alamar blue dye based broth microdilution assay; assay type: functional, organism-based
[4] = test system: Mycobacterium kansasii; assay: Antimycobacterial activity against Mycobacterium kansasii 6509/96 after 7 days; assay type: functional; details: 6509/96, 168 h; procedure, shortened: as §1
[5] = test system: Mycobacterium tuberculosis; assay: Antimycobacterial activity against Mycobacterium tuberculosis H37Rv CNCTC My 331/88 after 21 days; assay type: functional; details: H37Rv CNCTC My 331/88, 504 h
Procedure, shortened: (§2)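 M. tuberculosis strains (H37Rv and clinical MDR/XDR isolates) tested by microdilution in Šula's semisynthetic medium. Compounds were dissolved in DMSO and tested at 32 to 0.03 µM in twofold steps. Inoculum was a 1.0 McFarland suspension diluted 10-3. Plates were incubated at 37 °C and read at 14 and 21 days.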

[6] = test system: Escherichia coli; assay: Antibacterial activity against Escherichia coli ATCC 25922 CCM 3954 at highest concentration measured after 24 to 48 hrs by alamar blue dye based broth microdilution assay; assay type: functional, organism-based
[7] = test system: Staphylococcus aureus; assay: Antibacterial activity against Staphylococcus aureus subsp. aureus ATCC 29213 CCM 4223 at highest concentration measured after 24 to 48 hrs by alamar blue dye based broth microdilution assay; assay type: functional, organism-based
[8] = test system: Pseudomonas aeruginosa; assay: Antibacterial activity against Pseudomonas aeruginosa ATCC 27853 CCM 3955 at highest concentration measured after 24 to 48 hrs by alamar blue dye based broth microdilution assay; assay type: functional, organism-based
[9] = test system: Mycobacterium tuberculosis; assay: Antimycobacterial activity against Mycobacterium tuberculosis H37Rv CNCTC My 331/88 after 14 days; assay type: functional; details: H37Rv CNCTC My 331/88, 336 h; procedure, shortened: as §2
[10] = test system: Candida parapsilosis; assay: Antifungal activity against Candida parapsilosis ATCC 22019 CCM 8260 at highest concentration measured after 24 to 48 hrs by alamar blue dye based broth microdilution assay; assay type: functional, organism-based
[11] = test system: HepG2; assay: Cytotoxicity against human HepG2 cells assessed as reduction in cell viability after 48 hrs by CellTiter 96 aqueous one solution assay; assay type: cell-based; details: HepG2, 48 h
[12] = test system: Trichophyton interdigitale; assay: Antifungal activity against Trichophyton interdigitale ATCC 9533 CCM 8377 at highest concentration measured after 72 to 120 hrs by alamar blue dye based broth microdilution assay; assay type: functional
[13] = Cytotoxicity against human HepG2 cells assessed as cell viability at 30 uM after 48 hrs by CellTiter 96 aqueous one solution assay relative to control; assay type: cell-based; details: read-out: Activity
Procedure, shortened: (§3)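 HepG2 (DMEM, 10% FBS, 1 mM pyruvate) or A431 (DMEM, 10% FBS) seeded 10,000 cells/well, 24 h at 37 °C, 5% CO2, then 30 µM compound for 48 h. MTS reagent 60 min, absorbance 490 nm, background subtracted; 0.1% DMSO vehicle = 100%, 10% SDS = 0% viability.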

[14] = test system: Pichia kudriavzevii; assay: Antifungal activity against Candida krusei ATCC 6258 CCM8271 at highest concentration measured after 24 to 48 hrs by alamar blue dye based broth microdilution assay; assay type: functional, organism-based
[15] = Cytotoxicity against human A431 cells assessed as cell viability at 30 uM after 48 hrs by CellTiter 96 aqueous one solution assay relative to control; assay type: cell-based, A-431; details: read-out: Activity; procedure, shortened: as §3
[16] = test system: Mycobacterium kansasii; assay: Antimycobacterial activity against Mycobacterium kansasii CNCTC My 235/80 after 7 days; assay type: functional; details: CNCTC My 235/80, 168 h; procedure, shortened: as §1
[17] = test system: Aspergillus fumigatus; assay: Antifungal activity against Aspergillus fumigatus ATCC 204305 at highest concentration measured after 24 to 48 hrs by alamar blue dye based broth microdilution assay; assay type: functional, organism-based
[18] = test system: Staphylococcus epidermidis; assay: Antibacterial activity against Staphylococcus epidermidis at highest concentration measured after 24 to 48 hrs by alamar blue dye based broth microdilution assay; assay type: functional, organism-based
[19] = test system: Staphylococcus aureus; assay: Antibacterial activity against methicillin-resistant Staphylococcus aureus subsp. aureus ATCC 43300 CCM 4750 at highest concentration measured after 24 to 48 hrs by alamar blue dye based broth microdilution assay; assay type: functional, organism-based
[20] = test system: Serratia marcescens; assay: Antibacterial activity against Serratia marcescens at highest concentration measured after 24 to 48 hrs by alamar blue dye based broth microdilution assay; assay type: functional, organism-based
[21] = test system: Enterococcus faecalis; assay: Antibacterial activity against Enterococcus faecalis ATCC 29212 CCM 4224 at highest concentration measured after 24 to 48 hrs by alamar blue dye based broth microdilution assay; assay type: functional, organism-based
[22] = test system: Mycobacterium avium; assay: Antimycobacterial activity against Mycobacterium avium CNCTC My 330/88 after 14 days; assay type: functional; details: CNCTC My 330/88, 336 h
Procedure, shortened: (§4)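 M. avium was tested by microdilution in Šula's semisynthetic medium, with compounds dissolved in DMSO and serially diluted from 1000 down to 1. Inoculum was a 1.0 McFarland suspension diluted 10-5. Plates were incubated at 37 °C and read at 14 and 21 days. […] Isoniazid and rifampicin served as standards.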

[23] = test system: Mycobacterium avium; assay: Antimycobacterial activity against Mycobacterium avium CNCTC My 330/88 after 21 days; assay type: functional; details: CNCTC My 330/88, 504 h; procedure, shortened: as §4
[24] = test system: Mycobacterium kansasii; assay: Antimycobacterial activity against Mycobacterium kansasii CNCTC My 235/80 after 21 days; assay type: functional; details: CNCTC My 235/80, 504 h; procedure, shortened: as §1
[25] = test system: Mycobacterium kansasii; assay: Antimycobacterial activity against Mycobacterium kansasii CNCTC My 235/80 after 14 days; assay type: functional; details: CNCTC My 235/80, 336 h; procedure, shortened: as §1
[26] = test system: Candida tropicalis; assay: Antifungal activity against Candida tropicalis ATCC 750 CCM 8264 at highest concentration measured after 24 to 48 hrs by alamar blue dye based broth microdilution assay; assay type: functional, organism-based
[27] = test system: A-431; assay: Cytotoxicity against human A431 cells assessed as reduction in cell viability after 48 hrs by CellTiter 96 aqueous one solution assay; assay type: cell-based; details: A-431, 48 h
[28] = test system: Klebsiella pneumoniae; assay: Antibacterial activity against Klebsiella pneumoniae at highest concentration measured after 24 to 48 hrs by alamar blue dye based broth microdilution assay; assay type: functional, organism-based
[29] = test system: Mycobacterium kansasii; assay: Antimycobacterial activity against Mycobacterium kansasii 6509/96 after 21 days; assay type: functional; details: 6509/96, 504 h; procedure, shortened: as §1
[30] = test system: Candida albicans; assay: Antifungal activity against Candida albicans ATCC 24433 CCM 8320 at highest concentration measured after 24 to 48 hrs by alamar blue dye based broth microdilution assay; assay type: functional, organism-based

Structure (SMILES)	MIC99 [1] [µM]	Activity [2]	Activity [3]	MIC99 [4] [µM]	MIC99 [5] [µM]	Activity [6]	Activity [7]	Activity [8]	MIC99 [9] [µM]	Activity [10]	IC50 [11] [µM]	Activity [12]	viability at 48 h, 30 µM [13] [%]	Activity [14]	viability at 48 h, 30 µM [15] [%]	MIC99 [16] [µM]	Activity [17]	Activity [18]	Activity [19]	Activity [20]	other results
COc1ccc(CSc2nnc(-c3cc([N+](=O)[O-])cc([N+](=O)[O-])c3)n2C)cc1	2 (≈ 0.803 µg/mL)	inactive	inactive	2 (≈ 0.803 µg/mL)	0.5 (≈ 0.201 µg/mL)	inactive	inactive	inactive	0.25 (≈ 0.1 µg/mL)	inactive	> 30	inactive	107	inactive	104	1 (≈ 0.401 µg/mL)	inactive	inactive	inactive	inactive	Activity [21]: inactive; MIC99 [22]: 16 µM (≈ 6.42 µg/mL); MIC99 [23]: 16 µM (≈ 6.42 µg/mL); MIC99 [24]: 4 µM (≈ 1.61 µg/mL); MIC99 [25]: 2 µM (≈ 0.803 µg/mL); Activity [26]: inactive; IC50 [27]: > 30 µM; Activity [28]: inactive; MIC99 [29]: 2 µM (≈ 0.803 µg/mL); Activity [30]: inactive
O=[N+]([O-])c1cc(CSc2nnc(-c3ccc(Cl)cc3)n2Cc2ccccc2)cc(C(F)(F)F)c1	> 32	inactive	inactive	> 32	> 32	inactive	inactive	inactive	32 (≈ 16.2 µg/mL)	inactive	> 30	inactive	107	inactive	73	32 (≈ 16.2 µg/mL)	inactive	inactive	inactive	inactive	Activity [21]: inactive; MIC99 [22]: 250 µM (≈ 126 µg/mL); MIC99 [23]: 250 µM (≈ 126 µg/mL); MIC99 [24]: > 32 µM; MIC99 [25]: > 32 µM; Activity [26]: inactive; IC50 [27]: > 30 µM; Activity [28]: inactive; MIC99 [29]: > 32 µM; Activity [30]: inactive
CCCCCCn1c(SCc2ccccc2)nnc1-c1cc([N+](=O)[O-])cc([N+](=O)[O-])c1	1 (≈ 0.442 µg/mL)	inactive	inactive	1 (≈ 0.442 µg/mL)	1 (≈ 0.442 µg/mL)	inactive	inactive	inactive	1 (≈ 0.442 µg/mL)	inactive	> 30	inactive	102	inactive	98	1 (≈ 0.442 µg/mL)	inactive	inactive	inactive	inactive	Activity [21]: inactive; MIC99 [22]: 250 µM (≈ 110 µg/mL); MIC99 [23]: 250 µM (≈ 110 µg/mL); MIC99 [24]: 1 µM (≈ 0.442 µg/mL); MIC99 [25]: 1 µM (≈ 0.442 µg/mL); Activity [26]: inactive; IC50 [27]: > 30 µM; Activity [28]: inactive; MIC99 [29]: 1 µM (≈ 0.442 µg/mL); Activity [30]: inactive
O=[N+]([O-])c1cc(CSc2nnc(-c3ccccc3)n2C2CCCCC2)cc([N+](=O)[O-])c1	2 (≈ 0.879 µg/mL)	inactive	inactive	1 (≈ 0.439 µg/mL)	2 (≈ 0.879 µg/mL)	inactive	inactive	inactive	1 (≈ 0.439 µg/mL)	inactive	> 30	inactive	87	inactive	131	1 (≈ 0.439 µg/mL)	inactive	inactive	inactive	inactive	Activity [21]: inactive; MIC99 [22]: 250 µM (≈ 110 µg/mL); MIC99 [23]: 250 µM (≈ 110 µg/mL); MIC99 [24]: 4 µM (≈ 1.76 µg/mL); MIC99 [25]: 2 µM (≈ 0.879 µg/mL); Activity [26]: inactive; IC50 [27]: > 30 µM; Activity [28]: inactive; MIC99 [29]: 4 µM (≈ 1.76 µg/mL); Activity [30]: inactive
